Experimental findings from ChEMBL document CHEMBL1143377, “Design, synthesis, and evaluation of potent, nonpeptidic mimetics of second mitochondria-derived activator of caspases” (J Med Chem, 2009) are described below.

For assay [1], the system named is MDA-MB-231. The experiment in a line: cells. As to conditions: Homo sapiens, MDA-MB-231, 96 h.
In assay [2] the test system is MDA-MB-231. The experiment in a line: Induction of apoptosis in human MDA-MB-231 cells assessed as PARP cleavage after 24 hrs by Western blotting. It is filed as functional, cell-based. An outline of the steps: (§1)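 MDA-MB-231 breast cancer cells were exposed to Smac mimetics for 24 hours. Cell proteins were then probed on Western blots with specific antibodies against cIAP-1, XIAP, cleaved caspase-8, pro- and cleaved caspase-3, and cleaved PARP. GAPDH served as the loading control.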

Assay [3] has as its system MDA-MB-231. The experiment in a line: Induction of apoptosis in human MDA-MB-231 cells assessed as increase in caspase 3 activation after 24 hrs by Western blotting. It is filed as functional, cell-based. An outline of the steps:
as §1
In general terms: A western blot detects proteins with antibodies after separation by electrophoresis.

For assay [4], the system named is MDA-MB-231. The experiment in a line: Induction of apoptosis in human MDA-MB-231 cells assessed as increase in caspase 8 activation after 24 hrs by Western blotting. It is filed as functional, cell-based. An outline of the steps: as §1
The subject of assay [5] is MDA-MB-231. The experiment in a line: Induction of cIAP1 degradation in human MDA-MB-231 cells after 24 hrs by Western blotting. Type of assay: functional, cell-based. The method, boiled down: as §1

Each structure is given as a SMILES string.

Regarding `CN[C@@H](C)C(=O)N[C@H]1C/C=C\C[C@H]2[C@@H](Cc3ccccc3)C[C@@H](C(=O)N[C@@H]3CCCc4ccccc43)N2C1=O`, the IC50 in the assay with MDA-MB-231 [1] came out at 26 nM.
For `CN[C@@H](C)C(=O)N[C@H]1CCCC[C@H]2[C@@H](Cc3ccccc3)C[C@@H](C(=O)N[C@@H]3CCCc4ccccc43)N2C1=O`, the Activity result in the assay with MDA-MB-231 [2], in the assay on MDA-MB-231 [3], with MDA-MB-231 [4] and in the assay with MDA-MB-231 [5] was “Dose-dependent effect” throughout.
Regarding `CN[C@@H](C)C(=O)N[C@H]1CCCC[C@H]2CC[C@@H](C(=O)N[C@@H]3CCCc4ccccc43)N2C1=O`, the Activity entry in the assay on MDA-MB-231 [2], in the assay with MDA-MB-231 [3], with MDA-MB-231 [4] and with MDA-MB-231 [5] was “Dose-dependent effect” in each case.
Consider `CN[C@@H](C)C(=O)N[C@H]1CCCC[C@H]2CC[C@@H](C(=O)NC(c3ccccc3)c3ccccc3)N2C1=O`, for which the Activity result with MDA-MB-231 [2], with MDA-MB-231 [3], in the assay with MDA-MB-231 [4] and in the assay on MDA-MB-231 [5] was “Dose-dependent effect” each time. The IC50 in the assay with MDA-MB-231 [1] is 259 nM.

One may read the IC50 as the point on the concentration scale where inhibition reaches its midpoint. Lower therefore signals higher potency.
